Test system: HEK-293T
Experiment: Multiplex assay against HEK293T;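 on Population Tubulin-Different-Phenotype (%): share of the cells with healthy nuclei that show this phenotype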
Assay type: toxicity, cell-based
Conditions: human
In short: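 At seeding, live cells were stained with Hoechst33342, BioTracker Green Microtubule Cytoskeleton Dye, MitoTracker Red and Annexin V Alexa Fluor 680. After compound addition they were imaged on a CQ1 microscope at 37°C and 5% CO2, and CellPathfinder machine-learning gating sorted them into Hoechst high-intensity objects or normal cells, with normal cells further split into healthy, pyknosed or fragmented nuclei and pyknosed cells into mitotic or apoptotic. Tubulin, mitochondrial-mass and membrane-permeability phenotypes are given as per cents of cells with healthy nuclei.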

[1] = 12 h, 1 µM, compound concentration 1 uM, replicate 1
[2] = 12 h, 1 µM, compound concentration 1 uM, replicate 2
[3] = 12 h, 10 µM, compound concentration 10 uM, replicate 1
[4] = 12 h, 10 µM, compound concentration 10 uM, replicate 2
[5] = 24 h, 1 µM, compound concentration 1 uM, replicate 1
[6] = 24 h, 1 µM, compound concentration 1 uM, replicate 2
[7] = 24 h, 10 µM, compound concentration 10 uM, replicate 1
[8] = 24 h, 10 µM, compound concentration 10 uM, replicate 2
[9] = 48 h, 1 µM, compound concentration 1 uM, replicate 1
[10] = 48 h, 1 µM, compound concentration 1 uM, replicate 2
[11] = 48 h, 10 µM, compound concentration 10 uM, replicate 1
[12] = 48 h, 10 µM, compound concentration 10 uM, replicate 2

CC(Cc1ccc(O)c(O)c1)C(C)Cc1ccc(O)c(O)c1 (stereo unspecified) [NORDIHYDROGUAIARETIC ACID]
Population Apoptotic (%) [1]: 42% | Population Fragmented Nuclei (%) [1]: 12% | Population Healthy Nuclei (%) [1]: 34% | Population Hoechst High Intensity Objects (%) [1]: 16% | Population Mitochondria Different-Phenotype (%) [1]: 81% | Population Mitotic Cells (%) [1]: 57% | Population Normal (%) [1]: 83% | Population Pyknosed Nuclei (%) [1]: 52% | Population Tubulin-Different-Phenotype (%) [1]: 6% | Total Cell Count [1]: 150 | Population Apoptotic (%) [2]: 8% | Population Fragmented Nuclei (%) [2]: 6% | Population Healthy Nuclei (%) [2]: 36% | Population Hoechst High Intensity Objects (%) [2]: 5% | Population Membrane Permeable-Phenotype (%) [2]: 2% | Population Mitochondria Different-Phenotype (%) [2]: 28% | Population Mitotic Cells (%) [2]: 91% | Population Normal (%) [2]: 94% | Population Pyknosed Nuclei (%) [2]: 57% | Population Tubulin-Different-Phenotype (%) [2]: 11% | Total Cell Count [2]: 194 | Population Apoptotic (%) [3]: 33% | Population Fragmented Nuclei (%) [3]: 12% | Population Healthy Nuclei (%) [3]: 49% | Population Hoechst High Intensity Objects (%) [3]: 15% | Population Membrane Permeable-Phenotype (%) [3]: 3% | Population Mitochondria Different-Phenotype (%) [3]: 71% | Population Mitotic Cells (%) [3]: 66% | Population Normal (%) [3]: 84% | Population Pyknosed Nuclei (%) [3]: 37% | Population Tubulin-Different-Phenotype (%) [3]: 2% | Total Cell Count [3]: 211 | Population Apoptotic (%) [4]: 11% | Population Fragmented Nuclei (%) [4]: 6% | Population Healthy Nuclei (%) [4]: 55% | Population Hoechst High Intensity Objects (%) [4]: 4% | Population Membrane Permeable-Phenotype (%) [4]: 1% | Population Mitochondria Different-Phenotype (%) [4]: 14% | Population Mitotic Cells (%) [4]: 88% | Population Normal (%) [4]: 95% | Population Pyknosed Nuclei (%) [4]: 38% | Population Tubulin-Different-Phenotype (%) [4]: 0% | Total Cell Count [4]: 254 | Population Apoptotic (%) [5]: 35% | Population Fragmented Nuclei (%) [5]: 12% | Population Healthy Nuclei (%) [5]: 42% | Population Hoechst High Intensity Objects (%) [5]: 12% | Population Membrane Permeable-Phenotype (%) [5]: 1% | Population Mitochondria Different-Phenotype (%) [5]: 46% | Population Mitotic Cells (%) [5]: 64% | Population Normal (%) [5]: 87% | Population Pyknosed Nuclei (%) [5]: 45% | Population Tubulin-Different-Phenotype (%) [5]: 15% | Total Cell Count [5]: 156 | Population Apoptotic (%) [6]: 18% | Population Fragmented Nuclei (%) [6]: 5% | Population Healthy Nuclei (%) [6]: 48% | Population Hoechst High Intensity Objects (%) [6]: 3% | Population Membrane Permeable-Phenotype (%) [6]: 6% | Population Mitochondria Different-Phenotype (%) [6]: 11% | Population Mitotic Cells (%) [6]: 81% | Population Normal (%) [6]: 96% | Population Pyknosed Nuclei (%) [6]: 46% | Population Tubulin-Different-Phenotype (%) [6]: 12% | Total Cell Count [6]: 212 | Population Apoptotic (%) [7]: 27% | Population Fragmented Nuclei (%) [7]: 17% | Population Healthy Nuclei (%) [7]: 39% | Population Hoechst High Intensity Objects (%) [7]: 7% | Population Membrane Permeable-Phenotype (%) [7]: 0% | Population Mitochondria Different-Phenotype (%) [7]: 50% | Population Mitotic Cells (%) [7]: 72% | Population Normal (%) [7]: 92% | Population Pyknosed Nuclei (%) [7]: 42% | Population Tubulin-Different-Phenotype (%) [7]: 7% | Total Cell Count [7]: 192 | Population Apoptotic (%) [8]: 16% | Population Fragmented Nuclei (%) [8]: 8% | Population Healthy Nuclei (%) [8]: 58% | Population Hoechst High Intensity Objects (%) [8]: 3% | Population Membrane Permeable-Phenotype (%) [8]: 1% | Population Mitochondria Different-Phenotype (%) [8]: 4% | Population Mitotic Cells (%) [8]: 83% | Population Normal (%) [8]: 96% | Population Pyknosed Nuclei (%) [8]: 32% | Population Tubulin-Different-Phenotype (%) [8]: 1% | Total Cell Count [8]: 255 | Population Apoptotic (%) [9]: 21% | Population Fragmented Nuclei (%) [9]: 11% | Population Healthy Nuclei (%) [9]: 68% | Population Hoechst High Intensity Objects (%) [9]: 8% | Population Membrane Permeable-Phenotype (%) [9]: 5% | Population Mitochondria Different-Phenotype (%) [9]: 19% | Population Mitotic Cells (%) [9]: 78% | Population Normal (%) [9]: 91% | Population Pyknosed Nuclei (%) [9]: 20% | Population Tubulin-Different-Phenotype (%) [9]: 14% | Total Cell Count [9]: 223 | Population Apoptotic (%) [10]: 14% | Population Fragmented Nuclei (%) [10]: 7% | Population Healthy Nuclei (%) [10]: 69% | Population Hoechst High Intensity Objects (%) [10]: 5% | Population Membrane Permeable-Phenotype (%) [10]: 7% | Population Mitochondria Different-Phenotype (%) [10]: 1% | Population Mitotic Cells (%) [10]: 85% | Population Normal (%) [10]: 94% | Population Pyknosed Nuclei (%) [10]: 23% | Population Tubulin-Different-Phenotype (%) [10]: 16% | Total Cell Count [10]: 312 | Population Apoptotic (%) [11]: 21% | Population Fragmented Nuclei (%) [11]: 21% | Population Healthy Nuclei (%) [11]: 50% | Population Hoechst High Intensity Objects (%) [11]: 11% | Population Membrane Permeable-Phenotype (%) [11]: 7% | Population Mitochondria Different-Phenotype (%) [11]: 5% | Population Mitotic Cells (%) [11]: 78% | Population Normal (%) [11]: 88% | Population Pyknosed Nuclei (%) [11]: 28% | Population Tubulin-Different-Phenotype (%) [11]: 3% | Total Cell Count [11]: 187 | Population Apoptotic (%) [12]: 14% | Population Fragmented Nuclei (%) [12]: 7% | Population Healthy Nuclei (%) [12]: 67% | Population Hoechst High Intensity Objects (%) [12]: 4% | Population Membrane Permeable-Phenotype (%) [12]: 5% | Population Mitochondria Different-Phenotype (%) [12]: 1% | Population Mitotic Cells (%) [12]: 85% | Population Normal (%) [12]: 95% | Population Pyknosed Nuclei (%) [12]: 25% | Population Tubulin-Different-Phenotype (%) [12]: 1% | Total Cell Count [12]: 280

Reference: ChEMBL document CHEMBL4689842, “EUbOPEN Chemogenomics Library wave 1” (2021)
